The source made the active and inactive calls. No cut-off for these calls is given here.
biological target: T1, Substance-P receptor (Homo sapiens, UniProt P25103); assay: Displacement of [125I]BH-SP from human tachykinin NK1 receptor expressed in IM9 cells after 30 mins by scintillation counting; assay type: cell-based, IM-9; settings: not given
Method in brief: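 Membranes from IM-9 cells grown 3 days, homogenized in 50 mM Tris-HCl pH 7.4 with NaCl, KCl, EDTA and protease inhibitors, spun at 40,000g for 20 min, then resuspended in a Tris buffer with 0.02% BSA and 3 mM MnCl2. Nonspecific binding was defined with 2 × 10^-6 M SP. Bound ligand was collected on GF/C filters, washed three times and counted.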

T1 sequence (P25103 whole entry): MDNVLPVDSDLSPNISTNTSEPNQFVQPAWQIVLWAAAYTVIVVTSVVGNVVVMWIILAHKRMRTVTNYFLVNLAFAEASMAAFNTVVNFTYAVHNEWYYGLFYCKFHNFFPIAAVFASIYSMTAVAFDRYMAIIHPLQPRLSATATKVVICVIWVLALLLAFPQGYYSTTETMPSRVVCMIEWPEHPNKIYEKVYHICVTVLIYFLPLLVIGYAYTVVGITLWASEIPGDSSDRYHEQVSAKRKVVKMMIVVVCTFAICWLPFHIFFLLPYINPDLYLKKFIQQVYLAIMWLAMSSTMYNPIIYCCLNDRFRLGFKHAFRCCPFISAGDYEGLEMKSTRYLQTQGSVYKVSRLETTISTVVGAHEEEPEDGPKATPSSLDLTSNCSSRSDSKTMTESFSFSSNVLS

IC50	Structure (SMILES)
3.1 nM	COc1ccc(OC)c(CN2CCC(=O)C(C(c3ccc(F)cc3)c3ccc(F)cc3)C2)c1 (racemic)
5.9 nM	COc1ccc(N)cc1CN1CCC(=O)C(C(c2ccccc2)c2ccccc2)C1 (racemic)
4 nM	COc1ccc(F)cc1CN1CCC(=O)C(C(c2ccc(F)cc2)c2ccc(F)cc2)C1 (racemic)
97 nM	O=C1CCN(Cc2ccccc2)CC1C(c1ccccc1)c1ccccc1 (racemic)
46 nM	O=C1CCN(Cc2ccccc2F)CC1C(c1ccc(F)cc1)c1ccc(F)cc1 (racemic)
97 nM	O=C1CCN(Cc2ccccc2)CC1C(c1ccc(F)cc1)c1ccc(F)cc1 (racemic)
2.6 nM	COc1ccc([N+](=O)[O-])cc1CN1CCC(=O)C(C(c2ccccc2)c2ccccc2)C1 (racemic)
31 nM	COc1cccc(CN2CCC(=O)C(C(c3ccc(F)cc3)c3ccc(F)cc3)C2)c1 (racemic)
97 nM	O=C1CCN(Cc2ccccc2)CC1C(c1ccc(Cl)cc1)c1ccc(Cl)cc1 (racemic)
0.81 nM	COc1ccc(OC(F)(F)F)cc1CN1CCC(=O)C(C(c2ccc(F)cc2)c2ccc(F)cc2)C1 (racemic)
4.9 nM	O=C1CCN(Cc2ccccc2C(F)(F)F)CC1C(c1ccc(F)cc1)c1ccc(F)cc1 (racemic)
1.1 nM	COc1ccc(Br)cc1CN1CCC(=O)C(C(c2ccc(F)cc2)c2ccc(F)cc2)C1 (racemic) [listing 1 of 2 here]
6.6 nM	COc1ccccc1CN1CCC(=O)C(C(c2ccc(F)cc2)c2ccc(F)cc2)C1 (racemic)

Further lines, the compound ahead of its results:

Structure (SMILES)	IC50
O=C1CCN(Cc2ccc(C(F)(F)F)cc2)CC1C(c1ccc(F)cc1)c1ccc(F)cc1 (racemic)	220 nM
O=C1CCN(Cc2ccccc2[N+](=O)[O-])CC1C(c1ccc(F)cc1)c1ccc(F)cc1 (racemic)	18 nM
COc1ccc(CN2CCC(=O)C(C(c3ccc(F)cc3)c3ccc(F)cc3)C2)cc1 (racemic)	77 nM
O=C1CCN(Cc2cccc(C(F)(F)F)c2)CC1C(c1ccc(F)cc1)c1ccc(F)cc1 (racemic)	270 nM
COc1ccc(CN2CCC(=O)C(C(c3ccc(F)cc3)c3ccc(F)cc3)C2)c(OC)c1 (racemic)	9.5 nM
O=C1CCN(Cc2ccccc2-c2ccccc2)CC1C(c1ccc(F)cc1)c1ccc(F)cc1 (racemic)	14 nM
COc1cccc(CN2CCC(=O)C(C(c3ccc(F)cc3)c3ccc(F)cc3)C2)c1OC (racemic)	55 nM
COc1cccc(OC)c1CN1CCC(=O)C(C(c2ccc(F)cc2)c2ccc(F)cc2)C1 (racemic)	2.3 nM
COc1ccc(NC(C)=O)cc1CN1CCC(=O)C(C(c2ccccc2)c2ccccc2)C1 (racemic)	15 nM
O=C1CCN(Cc2ccccc2O)CC1C(c1ccc(F)cc1)c1ccc(F)cc1 (racemic)	280 nM
COc1ccc(Br)cc1CN1CCC(=O)C(C(c2ccc(F)cc2)c2ccc(F)cc2)C1 (single isomer, unassigned; (+))	1.5 nM
N#Cc1ccccc1CN1CCC(=O)C(C(c2ccc(F)cc2)c2ccc(F)cc2)C1 (racemic)	6.1 nM

biological target: T1, Substance-P receptor; assay: Displacement of [125I]BH-SP from human tachykinin NK1 receptor expressed in IM9 cells at 10^-7 M after 30 mins by scintillation counting; assay type: cell-based; settings: IM-9

inhibition	Structure (SMILES)
81.7%	O=C1CCN(Cc2ccccc2)CC1C(c1ccccc1)c1ccccc1 (racemic)
81.7%	O=C1CCN(Cc2ccccc2)CC1C(c1ccc(F)cc1)c1ccc(F)cc1 (racemic)
-2%	O=C1CCN(Cc2ccccc2)CC1=C(c1ccccc1)c1ccccc1
81.7%	O=C1CCN(Cc2ccccc2)CC1C(c1ccc(Cl)cc1)c1ccc(Cl)cc1 (racemic)
-0.6%	O=C1CN(Cc2ccccc2)CC1C(c1ccccc1)c1ccccc1 (racemic)
29.8%	O=C1CCN(Cc2ccccc2)CC1C1c2ccccc2Oc2ccccc21 (racemic)
54.3%	O=C1CCN(CCc2ccccc2)CC1C(c1ccccc1)c1ccccc1 (racemic)

Further lines, the compound ahead of its results:

Structure (SMILES)	inhibition
O=C1CCN(Cc2cc(C(F)(F)F)cc(C(F)(F)F)c2)CC1C(c1ccc(F)cc1)c1ccc(F)cc1 (racemic)	32.9%
O=C1CCN(Cc2ccccc2)CC1C1c2ccccc2C=Cc2ccccc21 (racemic)	31.1%
O=C1CCNCC1C(c1ccccc1)c1ccccc1 (racemic)	17.6%
O=C1CN(Cc2ccccc2)CCC1C(c1ccccc1)c1ccccc1 (racemic)	9.7%

tested on: Cavia porcellus; assay: Inhibition of capsaicin-induced plasma extravasation in trachea of po dosed guinea pig; assay type: functional, organism-based; settings: not given

Structure (SMILES)	inhibition
COc1ccc(NS(C)(=O)=O)cc1CN1CCC(=O)C(C(c2ccccc2)c2ccccc2)C1 (racemic)	inactive
COc1ccc(Br)cc1CN1CCC(=O)C(C(c2ccc(F)cc2)c2ccc(F)cc2)C1 (racemic) [listing 2 of 2 here]	inactive
COc1ccc(C(C)C)cc1CN1CCC(=O)C(C(c2ccccc2)c2ccccc2)C1 (racemic)	inactive
COc1ccc(OC(F)(F)F)cc1CN1CCC(=O)C(C(c2ccccc2)c2ccccc2)C1 (racemic)	inactive

tested on: Cavia porcellus; assay: Inhibition of capsaicin-induced plasma extravasation in trachea of iv dosed guinea pig; assay type: functional, organism-based; settings: not given

Structure (SMILES)	inhibition
COc1ccc(NS(C)(=O)=O)cc1CN1CCC(=O)C(C(c2ccccc2)c2ccccc2)C1 (racemic)	inactive
COc1ccc(Br)cc1CN1CCC(=O)C(C(c2ccc(F)cc2)c2ccc(F)cc2)C1 (racemic) [listing 2 of 2 here]	inactive
COc1ccc(C(C)C)cc1CN1CCC(=O)C(C(c2ccccc2)c2ccccc2)C1 (racemic)	inactive
COc1ccc(OC(F)(F)F)cc1CN1CCC(=O)C(C(c2ccccc2)c2ccccc2)C1 (racemic)	inactive

Reference: ChEMBL document CHEMBL1817606, “3-benzhydryl-4-piperidones as novel neurokinin-1 receptor antagonists and their efficient synthesis” (Bioorg Med Chem, 2011)
